Calls of active or inactive are those of the source. The rule behind the calls is not given here.
Tests used:
Prothrombin [1] = biological target: T1, Prothrombin (Homo sapiens, UniProt P00734); assay: Inhibition of human alpha-thrombin assessed as spectrozyme TH hydrolysis after 10 mins by spectrophotometric analysis
Summary of the method: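 Human α-thrombin (~5 nM initial) preincubated 10 min with inhibitor (4 μg/ml to 5 mg/ml stocks) at 25 °C. Buffer: 20 mM Tris-HCl pH 7.4, 100 mM NaCl, 2.5 mM CaCl2, 0.1% PEG 8000. Fractional residual activity fitted to logistic equation (Hill slope fixed at 1) for IC50 and efficacy ΔY.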

Plasma [2] = assay: Anticoagulant activity in human plasma assessed as concentration required to double the activated partial thromboplastin time; type: functional
Prothrombin [3] = biological target: T1, Prothrombin; assay: Non-competitive inhibition of human alpha-thrombin assessed as spectrozyme TH hydrolysis at 1.5 to 30 uM by Michaelis-Menten equation analysis
Summary of the method: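 Spectrozyme TH (10 to 600 μM) hydrolysed by 5–10 nM human thrombin at fixed inhibitor levels (0–30 μM) in 20 mM Tris-HCl pH 7.4, 37 °C. Initial rate taken from linear A405 rise with under 10% substrate consumption. KM and VMAX obtained by fitting the Michaelis-Menten equation.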

Plasma [4] = assay: Anticoagulant activity in human plasma assessed as concentration required to double the prothrombin time; type: functional
Summary of the method: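 One-stage recalcification PT on a fibrometer. 10 μL inhibitor brought to 100 μL with citrated human plasma, incubated 30 s at 37 °C, then 200 μL prewarmed thromboplastin added and clotting time recorded. Deionized water gave baseline clotting time. Duplicates; concentration doubling PT read from clotting time versus concentration.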

| Structure (SMILES) | IC50 (Prothrombin [1]; read-out: IC50) | 2aPTT (Plasma [2]) | IC50 (Prothrombin [1]; read-out: pIC50 (converted)) | inhibition (Prothrombin [3]) | 2PT (Plasma [4]) |
| --- | --- | --- | --- | --- | --- |
| COc1cc2oc(C)c(C(=O)OC(C)(C)C)c2cc1OS(=O)(=O)[O-].[Na+] | > 3000 µM | >2000 µM |  |  |  |
| CCOC(=O)c1c(COc2cc3c(C(=O)OCC)c(CN4CCOCC4)oc3cc2OC)oc2cc(OC)c(OS(=O)(=O)O)cc12 | 129 µM |  | 129 µM |  |  |
| CCOC(=O)c1c(CN2CCOCC2)oc2cc(OC)c(OS(=O)(=O)O)cc12 | > 7000 µM |  |  |  |  |
| CCOC(=O)c1c(C)oc2cc(OC)c(OCc3oc4cc(OC)c(OS(=O)(=O)[O-])cc4c3C(=O)OCC)cc12.[Na+] | 60 µM | 740 µM |  | Active | 2100 µM |
| CCOC(=O)c1c(C)oc2cc(OC(C)C)c(OS(=O)(=O)O)cc12 | 13700 µM |  |  |  |  |
| COc1cc2oc(C)c(C(=O)N3CCCCC3)c2cc1OS(=O)(=O)O | > 2000 µM |  |  |  |  |
| COC(=O)c1c(C)oc2cc(OC)c(OS(=O)(=O)O)cc12 | > 3000 µM |  |  |  |  |
| CCOC(=O)c1c(C)oc2cc(OC)c(OS(=O)(=O)O)cc12 | > 2500 µM |  |  |  |  |
| CCOC(=O)c1c(C)oc2cc(OCC)c(OS(=O)(=O)O)cc12 | 20600 µM |  | 20000 µM |  |  |
| COc1cc2oc(C)c(C(=O)O)c2cc1OCc1oc2cc(OC)c(OS(=O)(=O)[O-])cc2c1C(=O)O.[Na+] | 374 µM | >1000 µM |  |  |  |
| COc1cc2oc(C)c(C(=O)N3CCOCC3)c2cc1OCc1oc2cc(OC)c(OS(=O)(=O)[O-])cc2c1C(=O)N1CCOCC1.[Na+] | > 7100 µM | >1000 µM |  |  |  |
| COCCOC(=O)c1c(C)oc2cc(OC)c(OS(=O)(=O)O)cc12 | > 2000 µM |  |  |  |  |
| CCOC(=O)c1c(C)oc2cc(OCOC)c(OS(=O)(=O)[O-])cc12.[Na+] | > 16000 µM | >1200 µM |  |  |  |
| CCOC(=O)c1c(C)oc2cc(OC(C)C)c(OCc3oc4cc(OC(C)C)c(OS(=O)(=O)O)cc4c3C(=O)OCC)cc12 | 30 µM |  |  |  |  |
| CCOC(=O)c1c(C)oc2cc(OCC)c(OCc3oc4cc(OCC)c(OS(=O)(=O)[O-])cc4c3C(=O)OCC)cc12.[Na+] | 121 µM | 530 µM |  |  |  |
| COC(=O)c1c(C)oc2cc(OC)c(OCc3oc4cc(OC)c(OS(=O)(=O)[O-])cc4c3C(=O)OC)cc12.[Na+] | 37 µM | >1000 µM | 37.2 µM |  | 850 µM |
| CCOC(=O)c1c(C)oc2cc(OC)c(OCc3oc4cc(OS(=O)(=O)O)c(OS(=O)(=O)O)cc4c3C(=O)OCC)cc12 | 365 µM |  | 363 µM |  |  |
| COc1cc2oc(C)c(C(=O)N3CCOCC3)c2cc1OS(=O)(=O)O | > 2000 µM |  |  |  |  |
| CCOC(=O)c1c(C)oc2cc(OC(=O)c3ccc(OC)cc3)c(OS(=O)(=O)[O-])cc12.[Na+] | 520 µM | 1250 µM |  |  | 1200 µM |
| COCCOC(=O)c1c(C)oc2cc(OC)c(OCc3oc4cc(OC)c(OS(=O)(=O)[O-])cc4c3C(=O)OCCOC)cc12.[Na+] | 375 µM | >1000 µM |  |  |  |
| CCOC(=O)c1c(C)oc2cc(OCc3oc4cc(OC)c(OS(=O)(=O)O)cc4c3C(=O)OCC)c(OS(=O)(=O)O)cc12 | 764 µM |  | 759 µM |  |  |
| CCOC(=O)c1c(C)oc2cc(OC(=O)N3CCOCC3)c(OS(=O)(=O)O)cc12 | > 25000 µM |  |  |  |  |
| COc1cc2oc(C)c(C(=O)OC(C)(C)C)c2cc1OCc1oc2cc(OC)c(OS(=O)(=O)[O-])cc2c1C(=O)OC(C)(C)C.[Na+] | 7.3 µM | 355 µM | 7.24 µM |  |  |
| C=CCOC(=O)c1c(C)oc2cc(OC)c(OS(=O)(=O)O)cc12 | > 3000 µM |  |  |  |  |
